Reference: publication PMC12079591 (ACS Omega, 2025)
Where two headings read alike, the source gives them in different places.

What was measured:
MDA-MB-231 cells = assay: Cell cycle analysis by flow cytometry; assay type: cell-based, human; settings: MDA-MB-231, 24 h treatment
Outline: (§1)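 Cells were seeded in 12-well plates overnight, then exposed to test compound for 24 h. Cells were trypsinized, washed in cold PBS and fixed overnight in 70% ethanol at −20 °C. After two PBS washes they were stained 30 min at 37 °C with 50 μg/mL propidium iodide plus 20 μg/mL RNase A. About 10,000 cells were acquired by flow cytometry. Results are means ± SD; two-tailed unpaired t test.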

A-431 = assay: Cell proliferation assay; assay type: cell-based; settings: read-out: IC50 A-431; squamous cell carcinoma; mean ± SD (n ≥ 2)
Outline: (§2)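 Mycoplasma-negative, STR-authenticated cells were seeded at 4000−6000/well and kept overnight at 37 °C, 5% CO2. Graded test compound concentrations or solvent control were added to triplicate wells. Adherent lines were read by SRB (OD 510 nm) and suspension lines by MTT (OD 570 nm). IC50 was obtained by nonlinear regression. Results are means ± SD (n ≥ 2).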

MV-4-11 = assay: Cell proliferation assay; assay type: cell-based; settings: read-out: IC50 MV-4-11; acute myeloid leukemia; mean ± SD (n ≥ 2)
Outline: as §2

PC-3 = assay: Cell proliferation assay; assay type: cell-based, human; settings: read-out: IC50 PC-3; prostate carcinoma; mean ± SD (n ≥ 2)
Outline: as §2

NUGC-3 = assay: Cell proliferation assay; assay type: cell-based; settings: read-out: IC50 NUGC-3; gastric carcinoma; mean ± SD (n ≥ 2)
Outline: as §2

DOHH2 = assay: Cell proliferation assay; assay type: cell-based; settings: read-out: IC50 DOHH2; diffuse large B cell lymphoma; mean ± SD (n ≥ 2)
Outline: as §2

[1] = system: P-AKT, P-STAT3, P-STAT5, P-P38; assay: Western blot of JAK/STAT5, PI3K/AKT and p38 MAPK pathways; assay type: cell-based, human; settings: MDA-MB-231 and PC-3 cells, 24 h, concentration-dependent
Outline: (§3)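 MDA-MB-231 and PC-3 cells were seeded in 12-well plates overnight, then exposed to a concentration gradient of test compound. Cells were lysed in SDS sample buffer, and equal protein amounts were run on SDS-PAGE and transferred to PVDF. Membranes were probed with primary antibodies, then HRP-conjugated secondary antibodies, and detected by ECL chemiluminescence.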

K562/ADR = assay: Cell proliferation assay, multidrug-resistant K562/ADR; assay type: cell-based; settings: for RF (resistance factor): K562/ADR versus K562; for IC50: read-out: IC50 K562/ADR, multidrug-resistant subline, mean ± SD (n ≥ 2)
Outline: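 K562/ADR cells were derived from parental K562 by stepwise increases in ADR concentration. Proliferation was measured by the SRB (adherent) or MTT (suspension) method: 4000−6000 cells/well seeded overnight at 37 °C, 5% CO2, graded test compound in triplicate wells. IC50 was obtained by nonlinear regression. The resistance factor compares K562/ADR with parental K562. Results are means ± SD (n ≥ 2).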

MDR1 = assay: Western blot of MDR1 in K562/ADR; assay type: cell-based; settings: 48 h, concentration-dependent
Outline: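 K562 and K562/ADR cells were seeded in 12-well plates overnight and treated with a concentration gradient of test compound for 48 h. Lysates in SDS sample buffer (equal protein) were separated by SDS-PAGE and transferred to PVDF. MDR1 was probed with primary and HRP-conjugated secondary antibodies and detected by ECL.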

K562 = assay: Cell proliferation assay; assay type: cell-based; settings: read-out: IC50 K562, mean ± SD (n ≥ 2)
Outline: as §2

[2] = system: cyclin A2, cyclin B1, and cyclin D1; assay: Western blot of cell cycle-related proteins; assay type: cell-based, human; settings: MDA-MB-231 and PC-3 cells, 24 h, dose-dependent
Outline: as §3

SUDHL-4 = assay: Cell proliferation assay; assay type: cell-based; settings: read-out: IC50 SUDHL-4; diffuse large B cell lymphoma; mean ± SD (n ≥ 2)
Outline: as §2

PC-3 cells = assay: Cell cycle analysis by flow cytometry; assay type: cell-based, human; settings: PC-3, 24 h treatment
Outline: as §1

MDA-MB-231 = assay: Cell proliferation assay; assay type: cell-based, human; settings: read-out: IC50 MDA-MB-231; breast carcinoma; mean ± SD (n ≥ 2)
Outline: as §2

KATO III = assay: Cell proliferation assay; assay type: cell-based; settings: read-out: IC50 KATO III; gastric carcinoma; mean ± SD (n ≥ 2)
Outline: as §2

HCT116 = assay: Cell proliferation assay; assay type: cell-based; settings: read-out: IC50 HCT116; colorectal carcinoma; mean ± SD (n ≥ 2)
Outline: as §2

HPAF-II = assay: Cell proliferation assay; assay type: cell-based; settings: read-out: IC50 HPAF-II; pancreatic carcinoma; mean ± SD (n ≥ 2)
Outline: as §2

H1975 = assay: Cell proliferation assay; assay type: cell-based; settings: read-out: IC50 H1975; lung carcinoma; mean ± SD (n ≥ 2)
Outline: as §2

NCI-H460 = assay: Cell proliferation assay; assay type: cell-based; settings: read-out: IC50 NCI-H460; lung carcinoma; mean ± SD (n ≥ 2)
Outline: as §2

[3] = Boron biodistribution of compound 1d by ICP-mass; assay type: in vivo, mice; settings: 3 h postinjection
Outline: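 Mice bearing subcutaneous tumours got a single intraperitoneal injection of 2 mg test compound in saline/DMSO and were sacrificed at 3 h. Blood was taken by cardiac puncture, and major organs and tumour were harvested and weighed. Tissue was digested 2 days at room temperature in 1 mL 1:1 concentrated H2SO4/HNO3, diluted 100-fold in water and filtered (0.22 μm). Boron was measured by ICP-OES and ICP-MS as μg/g tissue.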

| Substance | IC50 (A-431) [µM] | IC50 (MV-4-11) [µM] | IC50 (PC-3) [µM] | IC50 (K562; chronic myeloid leukemia) [µM] | IC50 (SUDHL-4) [µM] | IC50 (MDA-MB-231) [µM] | IC50 (HCT116) [µM] | IC50 (H1975) [µM] | IC50 (NCI-H460) [µM] | IC50 (NUGC-3) [µM] | IC50 (DOHH2) [µM] | IC50 (KATO III) [µM] | IC50 (HPAF-II) [µM] | further results |
| --- | --- | --- | --- | --- | --- | --- | --- | --- | --- | --- | --- | --- | --- | --- |
| 3-(1,2-Dicarba-closo-dodecarboranyl)-4-oxo-4H-chromen-7-yl Sulfurofluoridate [Compound 1m] | 4.86 ± 0.21 | 5.45 ± 0.26 | 4.99 ± 2.76 | 4.52 ± 0.8 | 4.29 ± 0.54 | 5.46 ± 0.61 | 2.86 ± 0.23 | 5.63 ± 0.3 | 3.19 ± 0.18 | 2.54 ± 0.37 | 1.93 ± 0.12 | 3.55 ± 0.15 | 2.67 ± 0.55 | effect on cell cycle distribution (MDA-MB-231 cells): caused G0/G1 cell cycle arrest; P-P38 expression [1]: upregulating; expression of P-AKT, P-STAT3, and P-STAT5 [1]: reduced; RF (resistance factor) (K562/ADR): 0.67; IC50 (K562/ADR): 3.04 ± 0.0347 µM; expression of MDR1 (MDR1): significantly inhibited; IC50 (K562; parental cell line): 4.52 ± 0.806 µM; expression of cyclin A2, cyclin B1, and cyclin D1 [2]: downregulated; effect on cell cycle distribution (PC-3 cells): caused G0/G1 cell cycle arrest |
| 3-(1,2-Dicarba-closo-dodecarboranyl)-4H-chromen-4-one [Compound 1a] | – | – | 66.6 ± 8.79 | – | – | 75.2 ± 20.8 | – | – | – | – | – | – | – | – |
| 3-(1,2-Dicarba-closo-dodecarboranyl)-5,7-dihydroxy-4H-chromen-4-one [Compound 1g] | 4.84 ± 1.07 | 5.65 ± 0.02 | 5.14 ± 2.93 | 7 ± 0.27 | 6.16 ± 0.34 | 5.34 ± 1.03 | 4.21 ± 0.11 | 5.13 ± 1.08 | 5.93 ± 2.15 | 4.79 ± 0.44 | 5.23 ± 0.62 | 5.02 ± 0.38 | 4.14 ± 0.93 | – |
| 3-(1,2-Dicarba-closo-dodecarboranyl)-5-hydroxy-7-methoxy-4H-chromen-4-one [Compound 1f] | – | – | > 100 | – | – | > 100 | – | – | – | – | – | – | – | – |
| 3-(1,2-Dicarba-closo-dodecarboranyl)-7-hydroxy-4H-chromen-4-one [Compound 1d] | 4.09 ± 0.46 | 4.25 ± 0.34 | 5.24 ± 1.9 | 5.29 ± 0.86 | 5.4 ± 0.48 | 5.59 ± 1.82 | 3.42 ± 0.22 | 5.27 ± 0.63 | 4.24 ± 0.9 | 3.36 ± 0.02 | 2.78 ± 0.26 | 4.38 ± 0.04 | 3.56 ± 0.38 | effect on cell cycle distribution (MDA-MB-231 cells): caused G0/G1 cell cycle arrest; brain/blood uptake ratio (boron) [3]: 0.45; boron content in blood ([3]; 2 mg intraperitoneal, mice): 2.28 ± 0.99 µg/g; boron content in brain ([3]; 2 mg intraperitoneal, mice): 1.03 ± 0.43 µg/g; boron content in liver ([3]; 2 mg intraperitoneal, mice): 56.37 ± 4.71 µg/g; boron content in pancreas ([3]; 2 mg intraperitoneal, mice): 40.74 ± 4.67 µg/g; boron content in tumor ([3]; 2 mg intraperitoneal, mice): 2.18 ± 1.18 µg/g; P-P38 expression [1]: upregulating; expression of P-AKT, P-STAT3, and P-STAT5 [1]: reduced; RF (resistance factor) (K562/ADR): 0.93; IC50 (K562/ADR): 4.91 ± 0.094 µM; expression of MDR1 (MDR1): significantly inhibited; IC50 (K562; parental cell line): 5.29 ± 0.861 µM; expression of cyclin A2, cyclin B1, and cyclin D1 [2]: downregulated; effect on cell cycle distribution (PC-3 cells): caused G0/G1 cell cycle arrest |
| 3-(1,2-Dicarba-closo-dodecarboranyl)-7-methoxy-2H-chromene [Compound 1j] | – | – | 10.9 ± 3.31 | – | – | 16 ± 0.16 | – | – | – | – | – | – | – | – |

More lines, in order of falling IC50 (PC-3), values ahead:

| IC50 (A-431) [µM] | IC50 (MV-4-11) [µM] | IC50 (PC-3) [µM] | IC50 (K562; chronic myeloid leukemia) [µM] | IC50 (SUDHL-4) [µM] | IC50 (MDA-MB-231) [µM] | IC50 (HCT116) [µM] | IC50 (H1975) [µM] | IC50 (NCI-H460) [µM] | Substance | IC50 (NUGC-3) [µM] | IC50 (DOHH2) [µM] | IC50 (KATO III) [µM] | IC50 (HPAF-II) [µM] | further results |
| --- | --- | --- | --- | --- | --- | --- | --- | --- | --- | --- | --- | --- | --- | --- |
| – | – | 54.7 ± 6.26 | – | – | 47.5 ± 7.39 | – | – | – | 3-(1,2-Dicarba-closo-dodecarboranyl)-7-methoxy-4H-chromen-4-one [Compound 1b] | – | – | – | – | – |
| – | – | 53.1 ± 0.73 | – | – | 55.8 ± 6.71 | – | – | – | 3-(1,2-Dicarba-closo-dodecarboranyl)-5,7-dimethoxy-4H-chromen-4-one [Compound 1e] | – | – | – | – | – |
| – | – | 13.5 ± 1.02 | – | – | 14.6 ± 1.58 | – | – | – | 3-(1,2-Dicarba-closo-dodecarboranyl)-7-methoxychroman-4-ol [Compound 1h] | – | – | – | – | – |
